Assay results reported in paper PMC10427982 (eBioMedicine, 2023).
Marks after values point to notes of the source that are not given here.

Tests used:
[1] = after remdesivir 30 mg/kg i.v.; cited from earlier work
[2] = system: human airway epithelial cells (HAE); conditions: cited from earlier work
[3] = animal models; cited from earlier work
[4] = Multisite microdialysis pharmacokinetics after molnupiravir; assay type: in vivo, rat
Summary of the method: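 Pregnant Sprague–Dawley rats at gestation day 16 (300 ± 50 g), fasted 12 h and anaesthetised with urethane 1 g/kg i.p. Test compound in normal saline given alone via femoral vein catheter. Unbound drug and metabolite sampled by microdialysis in jugular vein, fetus, placenta and amniotic fluid, perfused with citrate-dextrose solution. Dialysates every 20 min over 6 h, UHPLC-MS/MS. Ratios taken as AUC quotients ×100%. n = 6, mean ± SEM.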

[5] = cited from earlier work
[6] = Multisite microdialysis pharmacokinetics after molnupiravir; assay type: in vivo, rat; remark: listed apart in the source
Summary of the method: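 Pregnant Sprague–Dawley rats (gestation day 16, 300 ± 50 g), fasted 12 h, under urethane anaesthesia (1 g/kg i.p.). Test compound in normal saline, with the ENT inhibitor in 10% DMSO/90% PEG-400, given together via the femoral vein. Microdialysis probes sit in the jugular vein, fetus, placenta and amniotic fluid, perfused with ACD solution. Dialysates are collected every 20 min for 6 h and assayed by UHPLC-MS/MS. n = 6, mean ± SEM.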

[7] = lactating rats administered molnupiravir; cited from earlier work
human ENT2 = conditions: cited from earlier work
[8] = single and multiple doses; cited from earlier work
human ENT1 = conditions: cited from earlier work
[9] = blood, molnupiravir 100 mg/kg i.v. alone
[10] = female, Sprague-Dawley, rat, amniotic fluid dialysate, iv, 100 mg/kg
[11] = female, Sprague-Dawley, rat, blood dialysate, iv, 100 mg/kg
[12] = female, Sprague-Dawley, rat, fetus dialysate, iv, 100 mg/kg
[13] = female, Sprague-Dawley, rat, placenta dialysate, iv, 100 mg/kg
[14] = female, Sprague-Dawley, rat, amniotic fluid, iv, 100 mg/kg, with NBMPR (ENT inhibitor) 10 mg/kg i.v., co-administered
[15] = female, Sprague-Dawley, rat, blood, iv, 100 mg/kg, with NBMPR (ENT inhibitor) 10 mg/kg i.v., co-administered
[16] = female, Sprague-Dawley, rat, fetus, iv, 100 mg/kg, with NBMPR (ENT inhibitor) 10 mg/kg i.v., co-administered
[17] = female, Sprague-Dawley, rat, placenta, iv, 100 mg/kg, with NBMPR (ENT inhibitor) 10 mg/kg i.v., co-administered
[18] = placenta, + NBMPR 10 mg/kg i.v.
[19] = amniotic fluid, molnupiravir 100 mg/kg i.v. alone
[20] = fetus, molnupiravir 100 mg/kg i.v. alone
[21] = placenta, molnupiravir 100 mg/kg i.v. alone
[22] = amniotic fluid, + NBMPR 10 mg/kg i.v.

N#C[C@@]1(c2ccc3c(N)ncnn23)O[C@H](CO)[C@@H](O)[C@H]1O [GS-441524]
Transfer ratio from mother to amniotic fluid [1]: 0.71 ± 0.19 | Transfer ratio from mother to fetus [1]: 0.51 ± 0.18 | Transfer ratio from mother to placenta [1]: 0.35 ± 0.09 | EC50 [2]: 180 nM

CC(C)C(=O)OC[C@H]1O[C@@H](n2ccc(NO)nc2=O)[C@H](O)[C@@H]1O [Molnupiravir]
Increase of the bioavailability of NHC [3]: more than 90% | Time up to which detected ([4]; blood, molnupiravir 100 mg/kg i.v.): up to 200 min | CL [4, 9]: 21.89 ± 2.99 mL/min/kg | Time for the maximum concentration in the conceptus ([4]; conceptus, molnupiravir 100 mg/kg i.v.): approximately 40 min | Kp ([4]; female, Sprague-Dawley, rat, amniotic fluid (relative to blood), iv, 100 mg/kg): 0.05 ± 0.01 | concentration at 60 min ([4]; female, Sprague-Dawley, rat, amniotic fluid dialysate, intravenous, 100 mg/kg): 1.48 ng/mL | AUC(0-inf) [4, 10]: 4660 ng·h/mL | Cmax [4, 10]: 2110 ± 380 ng/mL | half-life [4, 10]: 13.8 ± 2.88 h | MRT ([4]; female, Sprague-Dawley, rat, amniotic fluid, iv, 100 mg/kg): 1.73 h | concentration at 140 min ([4]; female, Sprague-Dawley, rat, blood dialysate, intravenous, 100 mg/kg): 18.2 ng/mL | AUC(0-inf) [4, 11]: 61600 ng·h/mL | Cmax [4, 11]: 219000 ± 42300 ng/mL | half-life [4, 11]: 0.183 ± 0.0333 h | MRT ([4]; female, Sprague-Dawley, rat, blood, iv, 100 mg/kg): 0.267 h | Kp ([4]; female, Sprague-Dawley, rat, fetus (relative to blood), iv, 100 mg/kg): 0.03 ± 0.01 | concentration at 140 min ([4]; female, Sprague-Dawley, rat, fetus dialysate, intravenous, 100 mg/kg): 3.02 ng/mL | AUC(0-inf) [4, 12]: 3310 ng·h/mL | Cmax [4, 12]: 3540 ± 1320 ng/mL | half-life [4, 12]: 0.483 ± 0.0833 h | MRT ([4]; female, Sprague-Dawley, rat, fetus, iv, 100 mg/kg): 0.7 h | Kp ([4]; female, Sprague-Dawley, rat, placenta (relative to blood), iv, 100 mg/kg): 0.02 ± 0.009 | concentration at 80 min ([4]; female, Sprague-Dawley, rat, placenta dialysate, intravenous, 100 mg/kg): 15.1 ng/mL | AUC(0-inf) [4, 13]: 2420 ng·h/mL | Cmax [4, 13]: 2560 ± 730 ng/mL | half-life [4, 13]: 1 ± 0.417 h | MRT ([4]; female, Sprague-Dawley, rat, placenta, iv, 100 mg/kg): 1.17 h | Time within which metabolized to NHC ([4]; molnupiravir 100 mg/kg i.v.): ≤ 20 min | Fetal finding at lower dose ([5]; 500 mg/kg): decreased fetal body weight | Fetal finding at high dose ([5]; 1000 mg/kg): internal and skeletal malformations of the fetus | NOAEL for maternal and developmental toxicity [5]: 250 mg/kg | Finding at doses eight times the normal dose / expected exposure ([5]; pregnant rat model): developmental toxicity | AUC(0-inf) [6, 14]: 2770 ng·h/mL | Cmax [6, 14]: 2140 ± 640 ng/mL | MRT [6, 14]: 1.47 h | half-life [6, 14]: 3.12 ± 0.833 h | AUC(0-inf) [6, 15]: 49600 ng·h/mL | Cmax [6, 15]: 261000 ± 111000 ng/mL | MRT [6, 15]: 0.283 h | clearance [6, 15]: 59.2 ± 22.6 mL/min/kg | half-life [6, 15]: 0.2 ± 0.0167 h | AUC(0-inf) [6, 16]: 1650 ng·h/mL | Cmax [6, 16]: 2410 ± 180 ng/mL | MRT [6, 16]: 0.833 h | half-life [6, 16]: 0.433 ± 0.1 h | AUC(0-inf) [6, 17]: 1880 ng·h/mL | Cmax [6, 17]: 1020 ± 190 ng/mL | half-life [6, 17]: 3 ± 1.42 h | MRT [6, 18]: 3.95 ± 1.48 h

O=c1nc(NO)ccn1[C@@H]1O[C@H](CO)[C@@H](O)[C@H]1O [NHC, β-D-N4-hydroxycytidine]
Detection in plasma of nursing pups [7]: can be detected | Interaction with transporter (human ENT2): interacts | Median Tmax in plasma [8]: 1 h | Bioavailability [3]: poor bioavailability | Interaction with transporter (human ENT1): interacts | Concentration in dialysate sample (representative chromatogram) ([4]; amniotic fluid dialysate, 60 min after administration): 10.05 ng/mL | AUCtissue/AUCblood (biodistribution ratio) [4, 19]: 0.19 ± 0.03 | Cmax [4, 19]: 4.78 ± 0.83 ^b μg/mL | MRT [4, 19]: 2.82 ± 0.13 h | Tmax [4, 19]: 150 ± 33 min | t1/2 [4, 19]: 148 ± 52 ^b min | Concentration in dialysate sample (representative chromatogram) ([4]; blood dialysate, 140 min after molnupiravir 100 mg/kg i.v.): 960 ng/mL | Cmax [4, 9]: 116500 ± 3870 ng/mL | MRT [4, 9]: 0.95 ± 0.1 h | Tmax [4, 9]: 40 min | t1/2 [4, 9]: 45 ± 5 min | Time post-administration until which detected ([4]; dialysates of all organs): 360 min | Concentration in dialysate sample (representative chromatogram) ([4]; fetus dialysate, collected at 140 min): 185 ng/mL | AUCtissue/AUCblood (biodistribution ratio) [4, 20]: 0.29 ± 0.11 | Cmax [4, 20]: 7.20 ± 2.10 ^b μg/mL | MRT [4, 20]: 2.62 ± 0.167 h | Tmax [4, 20]: 123 ± 11 ^b min | t1/2 [4, 20]: 492 ± 305 ^b min | Concentration in dialysate sample (representative chromatogram) ([4]; placenta dialysate, 80 min after administration): 126.2 ng/mL | AUCtissue/AUCblood (biodistribution ratio) [4, 21]: 0.09 ± 0.01 | Cmax [4, 21]: 2.98 ± 0.42 ^b μg/mL | MRT [4, 21]: 2.6 ± 0.167 h | Tmax [4, 21]: 90 ± 16 min | t1/2 [4, 21]: 138 ± 18 ^b min | Transfer ratio across the blood-placenta barrier ([4]; range over fetus, placenta, amniotic fluid): 9–29% | AUCtissue/AUCblood (biodistribution ratio) [6, 22]: 0.19 ± 0.05 | Cmax [6, 22]: 4.21 ± 0.44 ^d μg/mL | MRT [6, 22]: 4.9 ± 1.28 h | Tmax [6, 22]: 100 ± 14 ^d min | t1/2 [6, 22]: 181 ± 56 ^d min | Cmax ([6]; blood, + NBMPR 10 mg/kg i.v.): 97260 ± 24950 ng/mL | MRT ([6]; blood, + NBMPR 10 mg/kg i.v.): 0.933 ± 0.1 h | t1/2 ([6]; blood, + NBMPR 10 mg/kg i.v.): 66 ± 3 min | AUCtissue/AUCblood (biodistribution ratio) ([6]; fetus, + NBMPR 10 mg/kg i.v.): 0.27 ± 0.07 | Cmax ([6]; fetus, + NBMPR 10 mg/kg i.v.): 4.69 ± 1.92 ^d μg/mL | MRT ([6]; fetus, + NBMPR 10 mg/kg i.v.): 12.7 ± 4.25 h | Tmax ([6]; fetus, + NBMPR 10 mg/kg i.v.): 93 ± 16 ^d min | t1/2 ([6]; fetus, + NBMPR 10 mg/kg i.v.): 507 ± 178 ^d min | AUCtissue/AUCblood (biodistribution ratio) [6, 18]: 0.14 ± 0.06 | Cmax [6, 18]: 2.95 ± 0.97 ^d μg/mL | MRT [6, 18]: 4.18 ± 1.08 h | Tmax [6, 18]: 106 ± 12 ^d min | t1/2 [6, 18]: 157 ± 56 ^d min
